Compounds with a hit are over-represented: about 1.8% of the library has one in this group of screens.
Tb MetRS inh: blocks T. brucei methionyl-tRNA synthetase activity | purified T. brucei MetRS, ATP depletion, Kinase-Glo luminescence | inhibition, % at 11.9 µM | 360,000 compounds, 0.4% hits;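 active means inhibition above a per-plate cutoff of the control wells' mean inhibition plus 3 SD, cut at about 5.5% in these data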;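 further: 0% = DMSO wells median and 100% = median of wells with control inhibitor compound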
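assay system = parasite MetRS enzyme | timing = 15 min preincubation, 2 h reaction, all 25 °C | evaluation = percent inhibition relative to median high and low control wells | medium = HEPES buffer containing pyrophosphatase, BSA, spermine, DTT | compound = single dose, 11.9 µM final nominal, 0.9% final DMSO | detection = Kinase-Glo luminescence, ATP depletion format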
NR1D1 modulator: modulators of human Rev-erb alpha DNA binding. P20393. Rev-erbα–FITC-DNA binding, fluorescence polarization, 90 min. activity, % at 10 µM. 370,000 compounds, 0.79% hits;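 active means activity above about 14%, limit read from the data; passing the limit was not always enough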;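 further: 0% = DMSO wells with 35 nM protein and 100% = DMSO wells with 750 nM protein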
PG9 binder: PG9 antibody binding by small molecule | TR-FRET gp120-PG9 antibody binding | inhibition, % at 6.7 µM | 360,000 compounds, 0.43% hits | AID 624416; in the data active means inhibition above about 8.5%
Rin1 Abl inh: human Rin1-Abl interaction inhibition | P00519+Q13671 | TR-FRET Rin1/Abl binding, biochemical | inhibition, % at 7.35 µM | 360,000 compounds, 0.4% hits; in the data active means inhibition above about 5%, passing the limit was not always enough
PG9 bind confirm: PG9 antibody binding, confirmed. shares compounds with PG9 binder. TR-FRET PG9 antibody binding, biochemical. inhibition, % at 6.7 µM. 1,500 compounds, 90% hits. AID 651571; in the data active means inhibition above about 9%
PGV04 Ab binding: counter-screen for PG9 binders: binding control antibody PGV04; shares compounds with PG9 binder; TR-FRET PGV04 antibody-gp120 binding, biochemical; inhibition, % at 6.7 µM; 1,500 compounds, 95% hits; AID 651604; in the data active means inhibition above about 9.5%
PG9 binder DR: PG9 antibody binding, dose response. shares compounds with PG9 binder. TR-FRET PG9 antibody-gp120 binding inhibition. IC50, µM. 95 tested, under 10 active. AID 651848; in the data active means IC50 below about 10 µM
PGV04 binding DR: counter-screen for PG9 binders: binding to control antibody PGV04 | shares compounds with PG9 binder | TR-FRET binding to control antibody PGV04 | IC50, µM | 95 compounds, 20% hits
PG126 DR counter: PG126 binding, dose response counter-screen. shares compounds with PG9 binder. TR-FRET binding to antibody PG126, counterscreen. IC50, µM. 95 compounds, 20% hits
Starred values were filed as active, the others as inactive; . = no result given. Unless noted, no stated cut-off is given here; in the data, active means IC50 below about 9 µM; inactive means the rest.

SMILES	Tb MetRS inh	NR1D1 modulator	PG9 binder	Rin1 Abl inh	PG9 bind confirm	PGV04 Ab binding	others
COc1ccc(NC(=O)CN(C)C(=O)CCCc2c[nH]c3ccccc23)cc1	0.0	0.6	0.8	3.6	.	.
NC(=O)c1ccc(NC(=O)CNC(=O)c2sc3ccccc3c2Cl)cc1	-0.4	7.6	18.4*	-3.1	22.0*	27.9*
O=C1C(=O)N(Cc2ccc(-c3ccccc3)cc2)c2ccc(OC(F)(F)F)cc21	.	-1.5	.	.	.	.
CCCOc1ccc(/C(O)=C2\C(=O)C(=O)N(c3ccccn3)C2c2ccccc2F)cc1C (configuration not stated)	-0.7	-3.9	21.2*	-16.3	17.1*	24.3*
COc1ccc(C(=O)/C=C2/Sc3cc4c(cc3N2C)OCO4)cc1	-1.4	1.1	40.5*	-0.1	56.3*	49.1*	PG9 binder DR=>67;PGV04 binding DR=2.42*;PG126 DR counter=2.45*
O=S(=O)(c1ccc(F)c(F)c1F)N1CCN(c2ncnc3sccc23)CC1	-0.2	-0.5	10.5*	-1.5	8.2	15.7*
O=[N+]([O-])c1cccc(S(=O)(=O)Nc2nc3ccccc3nc2Nc2cccc(S(=O)(=O)N3CCCCC3)c2)c1	-0.4	7.6	-2.1	1.3	.	.
CCC(C)N(C(=O)CSc1nnc(-c2cc(OC)c(OC)c(OC)c2)o1)C(C)CC (configuration not stated)	.	5.8	.	.	.	.
O=C1C(=O)N(Cc2cccnc2)C(c2cccc(Br)c2)/C1=C(/O)c1ccc2c(c1)OCO2 (configuration not stated)	-1.0	6.3	37.1*	-21.8	38.6*	45.5*
Cc1ccc(C(=O)C2=C(O)C(=O)N(c3ncccn3)C2c2ccccc2F)o1 (configuration not stated)	-0.3	-1.0	13.6*	4.2	25.0*	32.3*
Oc1ccc(/C=N/N(c2ccccc2)c2ccccc2)cc1O	-0.4	-1.7	-1.0	0.6	.	.
O=C(CCc1nc2sc3c(c2c(=O)[nH]1)CCCC3)Nc1ccccc1Cl	-0.6	3.7	17.4*	-0.5	18.7*	33.9*
COC(=O)c1ccc(CSc2nnc(CNC(=O)c3ccc(OC)cc3)o2)o1	-0.4	1.8	-1.7	4.9	.	.
O=C(Nc1ccc2c(c1)OCO2)OC1CC2CC1[C@H]1CCCCN1[C@H]2Cc1ccccc1 (some centres not stated)	.	0.7	.	.	.	.
CC1CCCCC1NC(=O)COC(=O)c1ccc2c(=O)n3c(nc2c1)CCC3 (configuration not stated)	-0.1	0.7	1.5	0.3	.	.
CCOC(=O)c1ccc2ncc(C(=O)OCC)c(NCCN3CCOCC3)c2c1	-0.1	1.1	-2.9	-3.8	.	.
Cc1ccccc1-c1ccc2c(c1)[C@@H]1C[C@H]3[C@@H](CN1CC2)[C@H](C)ON3C	.	-1.2	-2.9	.	.	.
Cc1cccc(C(=O)NCC(=O)OCC(=O)c2ccc(Br)s2)c1	-0.2	6.2	8.8*	-44.1	14.4*	20.9*
Nc1ccn(C2CCCCO2)c(=O)n1 (configuration not stated)	-0.3	2.8	13.9*	-1.7	6.2	7.5
CC(Oc1cccc(Cl)c1)C(=O)NNC(=O)c1cccnc1 (configuration not stated)	-0.2	-1.5	1.1	2.0	.	.
COc1ccccc1NC(=O)c1nnn(CC(=O)Nc2cc(C)cc(C)c2)c1N	0.0	-2.6	-1.5	-0.8	.	.
CCSc1nnc(NC(=O)c2csc(C)c2)s1	0.2	16.8	12.4*	-2.6	18.9*	31.3*
Cc1c(Cl)cnc(NC(=O)COC(=O)c2ccc3c(c2)OCO3)c1Cl	0.0	-0.6	28.4*	-5.2	16.1*	30.4*
CC1CCCN(C(=O)CSc2cnc3ccccc3n2)C1 (configuration not stated)	-0.8	4.3	30.2*	-30.2	34.8*	38.6*
CCCCNC(=O)Cc1c(OC)ccc2cc(Br)ccc12	-0.1	3.1	8.6*	-8.1	16.9*	20.8*
SMILES	Tb MetRS inh	NR1D1 modulator	PG9 binder	Rin1 Abl inh	PG9 bind confirm	PGV04 Ab binding	others
O=C1C(=O)N(Cc2cccnc2)C(c2cccc(O)c2)/C1=C(\O)c1ccc2c(c1)OCCO2 (configuration not stated)	-0.4	0.8	9.0*	-3.9	10.5*	20.3*
CCCC1CCC2(CC1)CCC2OC(=S)NCc1cccc(OC)c1 (configuration not stated)	.	8.5	.	.	.	.
COc1ccc(C(=O)Nc2cc(-c3ccc(C)cc3)no2)cc1	-2.4	-2.3	14.2*	0.3	14.6*	17.7*
O=C(CCc1nc2sc3c(c2c(=O)[nH]1)CCCC3)NCCOc1ccccc1	-0.3	-3.7	24.4*	-2.2	23.7*	47.2*
CC(=O)c1cn(CC(=O)Nc2ccc(C)cc2)c2ccccc12	0.1	12.5	16.6*	-3.1	24.0*	31.8*
CCOC(=O)Cn1c(=NC(=O)C(C)C)sc2c(C)cc(C)cc21	-0.6	-0.2	-1.1	1.5	.	.
CCOc1ccc(N(CC(=O)N/N=C/c2ccccn2)S(=O)(=O)c2ccc(Cl)cc2)cc1	-0.3	4.9	-1.6	2.0	.	.
O=C(NCC(O)c1ccc([N+](=O)[O-])cc1)C(c1ccccc1)c1ccccc1 (configuration not stated)	-0.3	-1.0	-1.1	4.8	.	.
COC(=O)c1cc(C)oc1C	.	-2.3	.	.	.	.
Cc1cc(N2C(=O)C(O)=C(C(=O)c3ccco3)C2c2cccc(O)c2)no1 (configuration not stated)	0.0	-2.2	0.3	3.0	.	.
CCOC(=O)CC[C@H]1CC[C@]2(CCCN(C(=O)C(C)(C)C)C2)O1	.	7.7	.	.	.	.
CCS(=O)(=O)Nc1ccc(-c2ccc(NS(=O)(=O)CC)c(OC)c2)cc1OC	-1.4	-0.6	17.3*	3.9	14.3*	16.3*
CCNC(=O)N(C)[C@H]1C[C@H]2c3[nH]c4c(-c5ccc6c(c5)OCO6)cccc4c3CCN2C(=O)[C@H]1[C@H](C)O	.	1.8	-1.4	.	.	.
CC[C@H]1OC(=O)[C@H](C)[C@@H](O[C@H]2C[C@@](C)(OC)[C@@H](O)[C@H](C)O2)[C@H](C)[C@@H](O[C@@H]2O[C@H](C)C[C@H](N(C)C)[C@H]2O)[C@](C)(O)C[C@@H](C)/C(=N\OCOCCOC)[C@H](C)[C@@H](O)[C@]1(C)O	.	-1.0	.	.	.	.
CCn1c(SCC(=O)Nc2cc(C)on2)nc2sc3c(c2c1=O)CCCC3	-0.1	14.8	9.2*	-10.3	8.2	23.8*
CN(C)Cc1c(C(C)(C)O)[nH]c2cc(C(F)(F)F)ccc12	.	-4.1	-0.5	.	.	.
COC(=O)c1ccccc1NC(=O)c1cccc(NC(=O)CSCc2ccccc2)c1C	-1.3	15.0	32.6*	-4.5	27.8*	42.6*

Screens as filed in PubChem BioAssay.
